Compound activity from PubChem.
Hits are enriched below; roughly 2.6% of the tested compounds scored in any of these assays.
Ecoli rRNA inh: inhibitors of bacterial rRNA selective over humanized ribosomes. AID 720706. 1.6% of 350,000 active. GFP signal change (wild-type ribosome), % (no concentration beside the values). E. coli WT GFP vs humanized-ribosome RFP mutants, fluorescence, 24 h; active compounds read low; DMSO median 0, no signal -100;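 active = significant combined selectivity score with lowered wild-type GFP, culture density cut under 30%, mutant RFP and density less affected; inactive = any of these conditions unmet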
PvdQ inh: P. aeruginosa PvdQ acylase inhibition; purified PvdQ acylase, fluorescence plate reader; inhibition, % at 10 µM; 0.063% of 340,000 active; AID 488965; in the data active = inhibition above about 30%, passing the limit was not always enough;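 note: 0% = vehicle neutral wells and 100% = reference inhibitor wells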
SR-BI DiI-HDL act: activators of SR-BI mediated HDL lipid uptake. 0.096% of 320,000 active. AID 504775. CHO ldlA[mSR-BI] cells, DiI-HDL uptake fluorescence, 3 h; 100 = double the neutral-control signal. activation, % at 12.5 µM;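 active = mean replicate activation of at least 60% and every replicate at or above 60%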;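 note: 0% = median plate neutral-control signal and 100% = twice that signal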
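Material: SR-BI-overexpressing, LDLR-lacking CHO cells; schedule: compound exposure 3 h, 37 °C; reagent: DiI-labelled HDL at 10 µg/mL final; technique: bottom-read fluorescence, 550/595 nm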
SR-BI DiI inh: blocks mouse SR-BI lipid uptake from DiI-HDL | Q61009 | ldlA[mSR-BI] CHO cells, DiI-HDL uptake fluorescence, 3 h | inhibition, % at 12.5 µM | 0.96% of 320,000 active;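 active = mean replicate inhibition of at least 70% and a set share of replicates each scoring 70 or more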;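 note: 0% = median of neutral control wells and 100% = median of positive control wells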
dFosB activator: mouse delta FosB homodimer activation | purified delta FosB, TAMRA-CDK5 oligo fluorescence polarization; percent of positive-control signal above neutral wells | activation, % at 25 µM | AID 493131 | 0.99% of 340,000 active;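 active = mean activation above about 17%, with every replicate also reaching it, limit read from the data, passing the limit was not always enough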
Target sequence (P13346 whole entry, looked up): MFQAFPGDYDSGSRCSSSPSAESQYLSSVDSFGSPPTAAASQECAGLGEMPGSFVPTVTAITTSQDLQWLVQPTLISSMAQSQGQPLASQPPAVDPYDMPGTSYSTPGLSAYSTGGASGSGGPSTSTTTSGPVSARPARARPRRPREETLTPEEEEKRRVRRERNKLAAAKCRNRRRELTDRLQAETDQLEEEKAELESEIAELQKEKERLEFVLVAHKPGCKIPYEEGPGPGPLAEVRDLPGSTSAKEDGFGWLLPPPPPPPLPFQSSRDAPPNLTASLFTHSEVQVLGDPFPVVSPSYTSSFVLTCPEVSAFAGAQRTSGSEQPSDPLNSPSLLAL
Xi reactivation: X-chromosome reactivation activator. XiGFP mouse fibroblasts, % GFP-positive cells imaging, 3 d; cells co-treated with 5-aza-dC sensitizer; scaled so ellipticine positive control = 100%. AID 743238. activation, % at 7.58 µM. 0.055% of 360,000 active;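 active = mean normalized replicate activation at least 10% and every replicate at or above 10%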;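 note: 0% = median of on-plate neutral control wells and 100% = ellipticine 6 µM median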
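Material: XiGFP fibroblasts, SV40-immortalized. Buffer or medium: DMEM plus 5-aza-dC sensitizer. Compound: single concentration per compound, delivered by pin transfer. Times: 3 days compound exposure. Controls: ellipticine 6 µM.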
Numbers without * were called inactive; u = inconclusive; x = no result given.

SMILES | Ecoli rRNA inh | PvdQ inh | SR-BI DiI-HDL act | SR-BI DiI inh | dFosB activator | Xi reactivation
CCCNC(=O)C[C@@H]1CC[C@H]2[C@@H](COc3ccc(NC(=O)c4cscn4)cc3C(=O)N2C)O1 | 3.5 | x | x | x | x | 0.0
Nc1ccc(-c2nc3ccccc3[nH]2)cc1 | -2.6 | -10.6 | 6.3 | -6.3 | 2.6 | u
CN(C)C(=O)CSc1nnc(-c2cc(-c3cccs3)nc3ccccc23)o1 | x | -2.1 | -25.9 | 25.9 | -4.0 | x
CCc1cccc2cc3c(N)c(C(=O)Nc4ccc(S(=O)(=O)N5CCCC5)cc4)sc3nc12 | x | -15.3 | -41.7 | 41.7 | -18.5 | 89.2*
O=C(/C=C/NNC(=O)c1ccc(Cl)cc1)c1ccccc1 | -16.4 | -3.1 | -111.5 | 111.5* | -10.8 | 0.0
C[C@H]1CN([C@@H](C)CO)C(=O)Cc2cc(NC(=O)C3CCCCC3)ccc2O[C@@H]1CN(C)Cc1ccc(C(=O)O)cc1 | -0.2 | x | x | x | x | -1.1
CCOC(=O)C1=C(Nc2ccc(C)cc2)CC(C)(O)C(C(=O)OCC)C1c1ccccc1 (stereo unspecified) | x | -5.8 | -9.6 | 9.6 | -10.8 | x
O=C(NCc1cccc(Br)c1)c1cc(-c2ccccc2)nn1CC1CC(c2cccnc2)=NO1 (stereo unspecified) | -10.2 | -12.4 | -8.6 | 8.6 | -2.9 | -0.1
C=CCC[C@@H](Cc1ccc(F)cc1)C(=O)OC[C@@H](Cc1c[nH]c2ccccc12)NC(=O)[C@@H](CC=C)CC(=O)N[C@@H](CO)Cc1ccccc1 | 15.9 | -5.9 | 74.2* | -74.2 | -11.3 | 0.1
Brc1ccc(C2=Nc3cccc4cccc(c34)N2)o1 | x | -10.9 | -13.8 | 13.8 | 22.8* | 0.0
Cc1ccc(NC(=O)/C=C/c2ccc3c(c2)OCO3)cc1S(=O)(=O)N1CCOCC1 | -20.4* | -6.3 | -56.0 | 56.0 | -8.2 | 0.0
O=C(Nc1ccc(Br)cc1Br)C1CC(=O)N(Cc2ccccc2)C1 (stereo unspecified) | -33.5* | 5.2 | 20.3 | -20.3 | -6.0 | 0.0
N#Cc1ccc(-c2cccc(-c3nc(C(=O)O)cc4c3[C@H](CCO)N(CC3CCOCC3)C4)c2)cc1 | 6.0 | x | x | x | x | 0.0
COC(=O)C1=C(N)Oc2cc(C)n(Cc3ccncc3)c(=O)c2C1c1cccnc1 (stereo unspecified) | x | -9.1 | 3.4 | -3.4 | -0.2 | x
COc1ccc(Nc2nc(N)c([N+](=O)[O-])c(N3CCN(C)CC3)n2)cc1 | -6.1 | 12.1 | -4.4 | 4.4 | -3.7 | 0.0
CC12CCCCC1NS(=O)(=O)OC2 (stereo unspecified) | x | -9.2 | 10.6 | -10.6 | -4.5 | 0.2
O=c1[nH]cnc2scc(-c3ccc(-c4ccccc4)cc3)c12 | x | 1.5 | -14.0 | 14.0 | 0.6 | x
CCOc1ccc(N(C)S(=O)(=O)c2cc(-c3cc(C)no3)ccc2CC)cc1 | -8.2 | -7.8 | -16.2 | 16.2 | -1.0 | 0.2
CCCCc1cc(=O)oc2c(C)c(OCC(=O)N3CCCC3)ccc12 | x | 12.4 | -75.8 | 75.8* | -17.0 | -0.1
O=C(NC1CCC1)[C@H]1[C@H](CO)[C@H]2Cn3c(ccc(-c4ccncc4)c3=O)[C@H]2N1CC1CC1 | 0.8 | x | x | x | x | 0.1
C[C@@H]1CCCCO[C@H](CN(C)C(=O)Nc2ccc3c(c2)OCO3)[C@@H](C)CN([C@H](C)CO)C(=O)c2cc(NC(=O)Cc3ccccc3)ccc2O1 | -0.6 | x | x | x | x | 2.6
Cc1ccc(-c2cc(C(=O)Nc3cc(C)on3)c3ccccc3n2)c(C)c1 | -4.7 | -8.1 | -77.6 | 78.2* | 2.5 | 0.3
Cc1ccc(C(=O)Nc2ccc(N3CCOCC3)cc2)cc1S(=O)(=O)N1CCCCC1 | x | -5.1 | -21.6 | 21.6 | -4.9 | -0.2
CCCCn1c(N)c(N(CC(C)C)C(=O)CC(NC(=O)c2ccccc2)c2ccccc2)c(=O)[nH]c1=O (stereo unspecified) | -2.4 | 0.5 | 8.8 | -8.8 | -2.5 | 0.0
NC(=O)Cn1cc(/C=N\NS(=O)(=O)c2ccc(Cl)cc2)c2ccccc21 | -11.1 | 0.1 | 11.4 | -11.4 | -3.4 | 0.1
SMILES | Ecoli rRNA inh | PvdQ inh | SR-BI DiI-HDL act | SR-BI DiI inh | dFosB activator | Xi reactivation
COc1ccc(NC(=O)c2cc(Cl)ccc2NC(=O)c2ccco2)c(OC)c1 | x | -14.2 | -73.8 | 73.8* | 13.3 | x
Cc1cc(OC(C(=O)O)c2ccccc2)c2c(C)c(Cc3ccccc3)c(=O)oc2c1 (stereo unspecified) | -23.6* | 5.1 | -8.6 | 8.6 | -8.9 | -0.7
CCN(CC)S(=O)(=O)c1ccc(N2CCN(c3cccc(OC)c3)CC2)c([N+](=O)[O-])c1 | x | 16.3 | -54.1 | 54.1 | -1.4 | 0.4
COc1ccc2sc(-c3ccc(N(C)C)cc3)c(C#CCCO)c2c1 | -17.9 | -12.2 | -95.8 | 95.8* | -4.2 | 0.0
O=C(N/N=C/c1cc(Cl)cc([N+](=O)[O-])c1O)c1ccc2c(c1)OCO2 | 8.5 | -3.1 | -124.4 | 124.4* | -6.0 | 0.0
O=C(c1cnn2c(C(F)(F)F)cc(-c3ccco3)nc12)N1CCc2ccccc2C1 | x | -9.7 | -82.9 | 82.9* | -11.8 | x
O=C(NN1C(=O)C2C3C=CC(C4CC34)C2C1=O)c1cccc(Br)c1 (stereo unspecified) | -25.2* | 12.8 | 6.6 | -6.6 | -0.5 | -0.1
COC(=O)c1cc(NC(=O)CN(c2cccc(OC)c2)S(=O)(=O)c2ccccc2)ccc1Cl | 0.9 | -11.6 | -31.4 | 31.4 | -5.6 | 0.0
CC(C)NC(=O)N(C)C[C@@H]1Oc2cc(-c3ccccc3F)ccc2S(=O)(=O)N([C@H](C)CO)C[C@H]1C | -3.4 | x | x | x | x | -0.1
COc1ccc2c3c([nH]c2c1)[C@@H](CO)N(C(=O)c1ccc(F)cc1)CC31CN(C(=O)Nc2cccc(F)c2)C1 | -3.9 | x | x | x | x | 0.3
CCc1c(C)nc2ccc(Br)cc2c1Cl | x | -8.9 | 0.9 | -0.9 | 0.2 | x
CN(C)S(=O)(=O)c1ccc2oc(SCC(N)=O)nc2c1 | x | -15.1 | 33.9 | -33.9 | -9.5 | x
O=C(/C=C/c1ccccc1)CC(O)(c1ccccc1)C(F)(F)C(F)F (stereo unspecified) | -31.9* | -9.9 | 24.7 | -24.7 | -12.4 | x
COc1ccccc1C(=O)NNC(=O)c1ccc2ccccc2c1O | -16.1 | x | x | x | x | 0.0
Cc1cc(NC(=O)C2CC2)n(-c2nc3ccccc3s2)n1 | -3.4 | 8.8 | -42.6 | 42.6 | -17.9 | 0.0
O=C(Nc1ccc(NC(=O)c2ccco2)c(Cl)c1)c1ccccc1 | 12.2 | 6.5 | -30.3 | 30.3 | 15.6 | -0.1
COc1ccc(C2=Nc3ccccc3NC(=O)C2N(Cc2ccccc2)C(=O)C2=NNC(=O)CC2)cc1 (stereo unspecified) | -23.0* | x | x | x | x | -0.1
Cc1cc(Br)cn2c(Cc3ccccc3)c(-c3ccc(Cl)cc3)nc12 | 0.6 | x | x | x | x | -0.1
C=CCOC(=O)C1=C(C)NC(=S)NC1c1cccs1 (stereo unspecified) | 2.7 | 10.7 | -77.6 | 77.6* | 0.0 | 0.1
Cc1ccc(N(C)S(=O)(=O)c2cccc(C(=O)N3CCN(Cc4ccccc4)CC3)c2)cc1 | -1.6 | -0.5 | -60.2 | 60.1 | -6.4 | 0.0
